Assay [1] has as its target T1, Protein deacetylase HDAC6 (Homo sapiens) (UniProt Q9UBN7).
T1 sequence (whole entry): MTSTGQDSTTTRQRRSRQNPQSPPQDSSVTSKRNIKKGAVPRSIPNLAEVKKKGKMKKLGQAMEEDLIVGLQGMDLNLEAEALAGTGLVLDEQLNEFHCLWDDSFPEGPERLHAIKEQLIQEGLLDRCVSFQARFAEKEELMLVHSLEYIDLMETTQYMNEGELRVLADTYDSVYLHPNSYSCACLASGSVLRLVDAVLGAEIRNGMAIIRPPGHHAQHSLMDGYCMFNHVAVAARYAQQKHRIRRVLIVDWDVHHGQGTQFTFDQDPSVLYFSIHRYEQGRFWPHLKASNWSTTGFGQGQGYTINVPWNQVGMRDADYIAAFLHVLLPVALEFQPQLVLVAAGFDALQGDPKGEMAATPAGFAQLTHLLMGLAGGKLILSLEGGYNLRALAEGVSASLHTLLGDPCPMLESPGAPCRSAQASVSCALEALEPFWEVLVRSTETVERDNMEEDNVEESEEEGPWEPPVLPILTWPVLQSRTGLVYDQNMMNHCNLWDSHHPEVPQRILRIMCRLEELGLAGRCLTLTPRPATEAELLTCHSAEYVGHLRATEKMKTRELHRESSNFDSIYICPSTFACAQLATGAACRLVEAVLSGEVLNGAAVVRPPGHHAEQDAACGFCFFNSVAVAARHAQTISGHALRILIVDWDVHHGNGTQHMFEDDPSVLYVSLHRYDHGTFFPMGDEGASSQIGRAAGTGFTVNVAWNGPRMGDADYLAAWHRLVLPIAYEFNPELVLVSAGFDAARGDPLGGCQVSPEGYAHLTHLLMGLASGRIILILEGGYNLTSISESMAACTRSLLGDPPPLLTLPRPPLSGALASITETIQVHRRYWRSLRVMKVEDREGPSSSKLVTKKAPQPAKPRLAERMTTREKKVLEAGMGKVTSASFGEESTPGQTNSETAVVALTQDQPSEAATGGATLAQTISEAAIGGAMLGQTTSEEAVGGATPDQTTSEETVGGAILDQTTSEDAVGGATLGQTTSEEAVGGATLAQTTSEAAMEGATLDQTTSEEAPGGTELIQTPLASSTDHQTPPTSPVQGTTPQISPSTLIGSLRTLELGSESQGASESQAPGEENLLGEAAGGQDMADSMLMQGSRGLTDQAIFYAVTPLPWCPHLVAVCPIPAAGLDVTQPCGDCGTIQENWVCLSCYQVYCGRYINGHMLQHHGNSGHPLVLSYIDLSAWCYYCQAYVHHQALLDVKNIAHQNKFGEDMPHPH
Put plainly: Inhibition of recombinant full length HDAC6 (unknown origin) using Ac-peptide-AMC as substrate at 100 nM after 1 hr by fluorescence assay relative to control. A digest of the protocol: (§1)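 Full-length recombinant HDAC1 or HDAC6 was incubated with compound, trypsin and Ac-peptide-AMC substrate for 1 h at room temperature. Fluorescence was read at ex 355/em 460 nm. Inhibition was calculated against the DMSO vehicle control.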

The target of the next assay is Histone deacetylase 1 (Homo sapiens, UniProt Q13547). Put plainly: Inhibition of recombinant full length HDAC1 (unknown origin) using Ac-peptide-AMC as substrate at 100 nM after 1 hr by fluorescence assay relative to control. The method in brief:
as §1

The test system of a further assay is Raji. Put plainly: Antiproliferative activity against human Raji cells after 72 hrs by MTT assay. In kind it is functional, cell-based. On the technique in general: Formazan colour is commonly taken as a measure of viable cells.

As usually defined, the inhibition is the percentage by which the read-out fell short of the control. By IC50 is commonly meant the concentration needed to halve the response being measured.

Chain of Histone deacetylase 1 (Q13547 whole entry): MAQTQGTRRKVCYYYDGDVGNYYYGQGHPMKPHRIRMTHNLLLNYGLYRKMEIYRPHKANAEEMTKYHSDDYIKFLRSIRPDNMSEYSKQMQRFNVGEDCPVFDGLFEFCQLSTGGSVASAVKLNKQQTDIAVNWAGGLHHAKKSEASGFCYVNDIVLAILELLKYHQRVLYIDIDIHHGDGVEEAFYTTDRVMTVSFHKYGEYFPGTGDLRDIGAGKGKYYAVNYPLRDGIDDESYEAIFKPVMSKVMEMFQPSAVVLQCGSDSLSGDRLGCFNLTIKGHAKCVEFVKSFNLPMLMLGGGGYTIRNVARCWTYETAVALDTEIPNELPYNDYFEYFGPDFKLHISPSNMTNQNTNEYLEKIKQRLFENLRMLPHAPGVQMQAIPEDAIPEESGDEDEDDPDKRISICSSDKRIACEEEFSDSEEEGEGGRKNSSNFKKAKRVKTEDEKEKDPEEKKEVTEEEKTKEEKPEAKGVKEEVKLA

Regarding `Cc1ccc(CN2CCC(c3noc(COc4ccc(/C=C/C(=O)NO)cc4)n3)CC2)cc1`, the values for the inhibition (in assay [1]; at Histone deacetylase 1) were 76% and 32%, respectively.
In the same order, the values of `O=C(/C=C/c1ccc(OCc2nc(C3CCN(Cc4ccccc4)CC3)no2)cc1)NO` are 71% and 35%.
As to `CN(Cc1nc(C2CCN(Cc3ccc(F)cc3Cl)CC2)no1)c1ncc(C(=O)NO)cn1`, the concentration for half-maximal inhibition (IC50) in the assay on Raji was 0.116 µM. The inhibition was 49% in assay [1] and 73% on Histone deacetylase 1.
As for `O=C(/C=C/c1ccc(OCc2nc(C3CCN(Cc4cccc(F)c4)CC3)no2)cc1)NO`, the figures for the inhibition (in assay [1]; at Histone deacetylase 1) were 73% and 35%, respectively.
In the case of `C=CCN1CCC(c2noc(COc3ccc(/C=C/C(=O)NO)cc3)n2)CC1`, the results for the inhibition (in assay [1]; at Histone deacetylase 1) were 66% and 34%, respectively.
For the compound `Cc1ccc(CN2CCC(c3noc(CN(C)c4ncc(/C=C/C(=O)NO)cn4)n3)CC2)cc1`, in the assay with Raji, the 50% inhibitory concentration (IC50) was determined as 0.292 µM. Also, the inhibition in assay [1] stood at 60%; at Histone deacetylase 1, 61%.
Consider `C=CCN1CCC(c2noc(COc3ccc(CCC(=O)NO)cc3)n2)CC1`, for which the inhibition in assay [1] was 15%; at Histone deacetylase 1, 4%.
With `N#Cc1ccccc1CN1CCC(c2noc(COc3ccc(/C=C/C(=O)NO)cc3)n2)CC1`, the inhibition was determined as 65% in assay [1] and 36% on Histone deacetylase 1.
In the same order, the values of `O=C(/C=C/c1ccc(OCc2nc(C3CCN(Cc4ccc(F)cc4)CC3)no2)cc1)NO` are 75% and 38%.
Take `O=C(/C=C/c1ccc(OCc2nc(C3CCN(Cc4ccc(F)cc4F)CC3)no2)cc1)NO`: the figures for the inhibition (in assay [1]; at Histone deacetylase 1) were 74% and 35%, respectively.
On to `O=C(/C=C/c1ccc(OCc2nc(C3CCN(Cc4ccc(F)c(F)c4)CC3)no2)cc1)NO`, for which the results for the inhibition (in assay [1]; on Histone deacetylase 1) were 60% and 17%, respectively.
Consider `O=C(/C=C/c1ccc(OCc2nc(C3CCN(Cc4ccccc4F)CC3)no2)cc1)NO`, for which the values for the inhibition (in assay [1]; at Histone deacetylase 1) were 68% and 31%, respectively.
In the same order, the values of `Cc1ccccc1CN1CCC(c2noc(COc3ccc(/C=C/C(=O)NO)cc3)n2)CC1` are 68% and 14%.
For `Cc1cccc(CN2CCC(c3noc(COc4ccc(/C=C/C(=O)NO)cc4)n3)CC2)c1` the same measures were 73% and 25%.
Regarding `O=C(NO)c1ccc(OCc2nc(C3CCN(Cc4ccccc4)CC3)no2)cc1`, the inhibition worked out at 66% in assay [1] and 29% at Histone deacetylase 1.
In the same order, the values of `CCCN1CCC(c2noc(COc3ccc(/C=C/C(=O)NO)cc3)n2)CC1` are 69% and 40%.
On to `O=C(/C=C/c1ccc(OCc2nc(C3CCN(Cc4ccccc4[N+](=O)[O-])CC3)no2)cc1)NO`, for which the inhibition in assay [1] is 63%; at Histone deacetylase 1, 19%.
Compound `CN(Cc1nc(C2CCN(Cc3ccc(C(F)(F)F)cc3)CC2)no1)c1ncc(C(=O)NO)cn1` registered a concentration for half-maximal inhibition (IC50) with Raji of 0.207 µM. Further, the inhibition in assay [1] amounted to 30%; on Histone deacetylase 1, 62%.
For `CN(Cc1nc(C2CCN(Cc3ccccc3Cl)CC2)no1)c1ncc(C(=O)NO)cn1` the same measures were 0.0483 µM, 55% and 93%.
As for `CCCN1CCC(c2noc(COc3ccc(CCC(=O)NO)cc3)n2)CC1`, the inhibition in assay [1] was determined as 13%; on Histone deacetylase 1 it was 5%.
As to `CN(Cc1nc(C2CCN(Cc3ccccc3F)CC2)no1)c1ncc(C(=O)NO)cn1`, inhibition with Raji was half-maximal at 0.0986 µM (IC50). In addition, the figures for the inhibition (in assay [1]; at Histone deacetylase 1) were 44% and 84%, respectively.
In the assay with Raji, `CN(Cc1nc(C2CCN(Cc3ccccc3)CC2)no1)c1ncc(/C=C/C(=O)NO)cn1` returned an IC50 of 0.547 µM. In addition, the inhibition in assay [1] was found to be 55%; on Histone deacetylase 1, 65%.
For the compound `CN(Cc1nc(C2CCN(Cc3ccccc3)CC2)no1)c1ncc(C(=O)NO)cn1`, in the assay on Raji, the half-maximal inhibitory concentration (IC50) came to 0.0276 µM. Moreover, the inhibition in assay [1] was 63%; on Histone deacetylase 1, 96%.
As to `COc1ccc(CN2CCC(c3noc(COc4ccc(/C=C/C(=O)NO)cc4)n3)CC2)cc1`, the inhibition in assay [1] stood at 75%; on Histone deacetylase 1, 36%.
Take `Cc1ccc(CN2CCC(c3noc(COc4ccc(CCC(=O)NO)cc4)n3)CC2)cc1`: the values for the inhibition (in assay [1]; on Histone deacetylase 1) were 28% and 12%, respectively.
The compound `CN(Cc1nc(C2CCN(Cc3ccc(F)cc3F)CC2)no1)c1ncc(C(=O)NO)cn1` yielded a 50% inhibitory concentration (IC50) in the assay with Raji of 0.0343 µM. In addition, the inhibition worked out at 66% in assay [1] and 88% at Histone deacetylase 1.
Take `CN(Cc1nc(C2CCN(Cc3ccc(F)cc3)CC2)no1)c1ncc(C(=O)NO)cn1`: the IC50 with Raji came out at 0.022 µM. The inhibition in assay [1] was found to be 65%; at Histone deacetylase 1 it was 92%.
As to `O=C(CCc1ccc(OCc2nc(C3CCN(Cc4ccccc4)CC3)no2)cc1)NO`, the inhibition in assay [1] was 22%; on Histone deacetylase 1, 11%.
In the same order, the values of `O=C(/C=C/c1ccc(OCc2nc(C3CCN(Cc4ccc(Br)cc4)CC3)no2)cc1)NO` are 58% and 6%.
In the same order, the values of `O=C(/C=C/c1ccc(OCc2nc(C3CCN(Cc4ccccc4Cl)CC3)no2)cc1)NO` are 59% and 8%.
Turning to `Cc1cccc(CN2CCC(c3noc(CN(C)c4ncc(C(=O)NO)cn4)n3)CC2)c1`, the IC50 with Raji came out at 0.0473 µM. Further, the inhibition in assay [1] was 54%; on Histone deacetylase 1, 93%.
For `CN(Cc1nc(C2CCN(Cc3ccc(C#N)cc3)CC2)no1)c1ncc(C(=O)NO)cn1` the same measures were 0.117 µM, 38% and 68%.
With `O=C(Cc1ccc(OCc2nc(C3CCN(Cc4ccccc4)CC3)no2)cc1)NO`, the inhibition in assay [1] was 35%; at Histone deacetylase 1, 18%.

(Values after ChEMBL document CHEMBL4364248, “Discovery of 1,2,4-oxadiazole-Containing hydroxamic acid derivatives as histone deacetylase inhibitors potential application in cancer therapy” (Eur J Med Chem, 2019).)
